Source: ChEMBL document CHEMBL1153277 (Bioorg Med Chem Lett, 2009)
Blank lines part the entries; values can stand above or below the compound they belong to.

Columns and labels:
Homo sapiens [1] = species on record: Homo sapiens; assay: Selectivity for human alpha3beta4 nAChR over human alpha7 nAChR
[2] = target: Neuronal acetylcholine receptor; alpha3/beta4 (Homo sapiens, UniProt P30926+P32297); assay: Antagonist activity at human alpha3beta4 nAChR expressed in HEK293 cells by calcium influx assay; type: functional, cell-based
Chain of Neuronal acetylcholine receptor; alpha3/beta4 (P30926 whole entry): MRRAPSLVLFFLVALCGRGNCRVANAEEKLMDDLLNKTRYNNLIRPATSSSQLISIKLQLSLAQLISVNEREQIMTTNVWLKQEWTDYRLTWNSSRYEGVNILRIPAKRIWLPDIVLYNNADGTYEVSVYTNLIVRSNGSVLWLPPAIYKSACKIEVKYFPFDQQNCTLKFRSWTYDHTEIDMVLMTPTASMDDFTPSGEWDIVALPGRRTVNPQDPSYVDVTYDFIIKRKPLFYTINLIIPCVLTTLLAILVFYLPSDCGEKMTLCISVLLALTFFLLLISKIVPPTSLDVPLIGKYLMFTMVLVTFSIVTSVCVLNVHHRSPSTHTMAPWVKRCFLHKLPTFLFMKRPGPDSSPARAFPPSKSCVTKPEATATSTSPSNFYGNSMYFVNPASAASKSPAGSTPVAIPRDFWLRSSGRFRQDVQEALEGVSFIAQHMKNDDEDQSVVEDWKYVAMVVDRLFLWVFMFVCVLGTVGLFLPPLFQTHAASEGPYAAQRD
Chain of Neuronal acetylcholine receptor; alpha3/beta4 (P32297 whole entry): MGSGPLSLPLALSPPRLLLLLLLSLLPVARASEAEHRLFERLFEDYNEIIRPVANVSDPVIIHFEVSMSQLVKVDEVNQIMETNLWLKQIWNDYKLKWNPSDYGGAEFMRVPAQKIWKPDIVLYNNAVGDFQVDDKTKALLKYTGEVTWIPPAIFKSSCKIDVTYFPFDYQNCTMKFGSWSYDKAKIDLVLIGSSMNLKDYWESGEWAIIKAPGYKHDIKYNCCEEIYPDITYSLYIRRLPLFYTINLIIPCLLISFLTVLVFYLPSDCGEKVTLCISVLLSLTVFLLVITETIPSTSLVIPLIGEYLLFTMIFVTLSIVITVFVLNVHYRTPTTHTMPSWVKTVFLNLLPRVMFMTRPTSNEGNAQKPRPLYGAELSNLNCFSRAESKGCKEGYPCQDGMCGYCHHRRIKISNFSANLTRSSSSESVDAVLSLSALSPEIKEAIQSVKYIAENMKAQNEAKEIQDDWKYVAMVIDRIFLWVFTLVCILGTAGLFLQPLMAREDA

[3] = target: Neuronal acetylcholine receptor; alpha4/beta2 (Homo sapiens, UniProt P17787+P43681); assay: Antagonist activity at human alpha4beta2 nAChR expressed in HEK293 cells by calcium influx assay; type: functional, cell-based
Chain of Neuronal acetylcholine receptor; alpha4/beta2 (P17787 whole entry): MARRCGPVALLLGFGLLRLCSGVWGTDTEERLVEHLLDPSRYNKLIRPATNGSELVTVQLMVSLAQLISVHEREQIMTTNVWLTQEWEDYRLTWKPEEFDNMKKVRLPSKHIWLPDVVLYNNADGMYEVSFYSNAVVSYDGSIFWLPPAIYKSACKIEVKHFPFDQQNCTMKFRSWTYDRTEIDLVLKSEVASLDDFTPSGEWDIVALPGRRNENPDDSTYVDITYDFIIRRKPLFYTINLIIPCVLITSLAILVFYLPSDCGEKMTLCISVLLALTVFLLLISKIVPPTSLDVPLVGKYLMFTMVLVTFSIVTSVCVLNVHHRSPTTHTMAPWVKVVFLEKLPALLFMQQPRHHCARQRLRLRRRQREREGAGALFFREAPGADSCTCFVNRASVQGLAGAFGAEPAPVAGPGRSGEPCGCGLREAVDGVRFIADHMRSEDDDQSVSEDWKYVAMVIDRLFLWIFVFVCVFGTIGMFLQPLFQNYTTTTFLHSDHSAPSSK
Chain of Neuronal acetylcholine receptor; alpha4/beta2 (P43681 whole entry): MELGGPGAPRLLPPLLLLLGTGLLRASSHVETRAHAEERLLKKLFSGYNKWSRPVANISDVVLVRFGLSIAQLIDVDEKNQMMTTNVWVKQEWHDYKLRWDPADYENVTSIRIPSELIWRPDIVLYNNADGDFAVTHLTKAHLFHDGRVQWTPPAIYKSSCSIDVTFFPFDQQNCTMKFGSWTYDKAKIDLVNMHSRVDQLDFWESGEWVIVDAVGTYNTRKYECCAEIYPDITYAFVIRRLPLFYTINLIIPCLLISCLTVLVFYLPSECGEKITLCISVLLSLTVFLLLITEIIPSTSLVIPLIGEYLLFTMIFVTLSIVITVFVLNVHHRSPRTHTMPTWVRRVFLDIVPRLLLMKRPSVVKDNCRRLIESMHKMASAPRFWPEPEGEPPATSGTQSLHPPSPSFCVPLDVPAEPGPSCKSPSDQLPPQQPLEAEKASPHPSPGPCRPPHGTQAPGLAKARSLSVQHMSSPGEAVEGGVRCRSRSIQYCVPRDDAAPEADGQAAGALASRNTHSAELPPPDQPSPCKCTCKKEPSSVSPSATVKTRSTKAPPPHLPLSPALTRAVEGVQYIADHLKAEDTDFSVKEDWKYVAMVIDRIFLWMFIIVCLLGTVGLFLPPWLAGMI

[4] = target: Acetylcholine receptor; alpha1/beta1/delta/gamma (Homo sapiens, UniProt P02708+P07510+P11230+Q07001); assay: Antagonist activity at human alpha-1-beta-1-gamma-delta nAChR expressed in human TE671 cells by calcium influx assay; type: functional, cell-based, TE-671
Chain of Acetylcholine receptor; alpha1/beta1/delta/gamma (P02708 whole entry): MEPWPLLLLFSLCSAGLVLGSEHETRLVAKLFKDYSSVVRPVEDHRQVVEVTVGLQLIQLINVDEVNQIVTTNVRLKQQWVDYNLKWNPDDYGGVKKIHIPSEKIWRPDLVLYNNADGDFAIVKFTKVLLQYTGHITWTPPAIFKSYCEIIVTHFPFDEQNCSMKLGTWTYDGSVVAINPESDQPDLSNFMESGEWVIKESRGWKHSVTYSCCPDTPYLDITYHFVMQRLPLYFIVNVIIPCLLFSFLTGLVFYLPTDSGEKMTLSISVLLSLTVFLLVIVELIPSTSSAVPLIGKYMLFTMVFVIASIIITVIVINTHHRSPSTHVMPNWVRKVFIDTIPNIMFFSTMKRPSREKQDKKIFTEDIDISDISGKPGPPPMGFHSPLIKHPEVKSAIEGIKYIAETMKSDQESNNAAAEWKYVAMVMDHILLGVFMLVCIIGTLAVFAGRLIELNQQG
Chain of Acetylcholine receptor; alpha1/beta1/delta/gamma (P07510 whole entry): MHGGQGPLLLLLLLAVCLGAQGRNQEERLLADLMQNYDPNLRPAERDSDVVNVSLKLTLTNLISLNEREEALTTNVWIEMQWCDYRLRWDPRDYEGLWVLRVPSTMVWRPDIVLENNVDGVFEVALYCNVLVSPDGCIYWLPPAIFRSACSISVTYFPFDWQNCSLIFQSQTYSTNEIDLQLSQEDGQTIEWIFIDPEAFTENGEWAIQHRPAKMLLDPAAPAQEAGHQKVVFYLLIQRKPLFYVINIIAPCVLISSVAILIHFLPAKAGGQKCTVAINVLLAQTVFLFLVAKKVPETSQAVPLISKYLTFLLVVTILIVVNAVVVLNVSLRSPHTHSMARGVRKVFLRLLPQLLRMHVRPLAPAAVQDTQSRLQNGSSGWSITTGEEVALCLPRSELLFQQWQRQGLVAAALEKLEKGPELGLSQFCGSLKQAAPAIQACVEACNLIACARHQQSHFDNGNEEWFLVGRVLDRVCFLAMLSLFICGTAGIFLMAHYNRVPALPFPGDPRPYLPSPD
Chain of Acetylcholine receptor; alpha1/beta1/delta/gamma (P11230 whole entry): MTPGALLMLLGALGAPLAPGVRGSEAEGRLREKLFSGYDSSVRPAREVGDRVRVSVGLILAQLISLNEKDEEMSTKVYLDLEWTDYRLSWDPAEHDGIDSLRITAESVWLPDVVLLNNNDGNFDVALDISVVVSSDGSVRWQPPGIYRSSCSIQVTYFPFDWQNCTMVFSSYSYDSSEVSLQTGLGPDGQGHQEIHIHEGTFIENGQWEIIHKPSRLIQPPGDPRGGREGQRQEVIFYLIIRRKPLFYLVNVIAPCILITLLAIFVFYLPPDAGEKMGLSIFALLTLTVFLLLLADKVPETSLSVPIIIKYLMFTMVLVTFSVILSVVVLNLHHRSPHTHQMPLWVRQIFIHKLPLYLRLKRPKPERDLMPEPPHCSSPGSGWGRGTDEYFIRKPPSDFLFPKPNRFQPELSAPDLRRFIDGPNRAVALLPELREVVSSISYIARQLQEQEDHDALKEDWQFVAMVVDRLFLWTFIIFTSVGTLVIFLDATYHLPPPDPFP
Chain of Acetylcholine receptor; alpha1/beta1/delta/gamma (Q07001 whole entry): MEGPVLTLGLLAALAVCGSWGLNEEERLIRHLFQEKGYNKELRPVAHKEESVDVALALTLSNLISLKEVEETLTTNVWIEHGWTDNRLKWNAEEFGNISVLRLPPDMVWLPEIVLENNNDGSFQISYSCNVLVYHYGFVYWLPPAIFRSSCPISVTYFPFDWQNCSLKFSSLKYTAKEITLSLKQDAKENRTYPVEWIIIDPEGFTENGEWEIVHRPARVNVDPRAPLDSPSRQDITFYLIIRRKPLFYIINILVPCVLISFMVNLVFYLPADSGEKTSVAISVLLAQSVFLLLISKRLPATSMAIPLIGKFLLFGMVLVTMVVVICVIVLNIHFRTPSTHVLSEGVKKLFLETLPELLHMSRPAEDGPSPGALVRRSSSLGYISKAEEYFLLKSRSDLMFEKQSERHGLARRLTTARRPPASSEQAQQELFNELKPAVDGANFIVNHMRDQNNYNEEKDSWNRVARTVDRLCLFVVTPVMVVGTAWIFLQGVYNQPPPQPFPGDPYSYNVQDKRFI

[5] = target: T1, 5-hydroxytryptamine receptor 3A (Homo sapiens, UniProt P46098); assay: Antagonist activity at human 5HT3 receptor by calcium influx assay; type: functional
T1 sequence (P46098 whole entry): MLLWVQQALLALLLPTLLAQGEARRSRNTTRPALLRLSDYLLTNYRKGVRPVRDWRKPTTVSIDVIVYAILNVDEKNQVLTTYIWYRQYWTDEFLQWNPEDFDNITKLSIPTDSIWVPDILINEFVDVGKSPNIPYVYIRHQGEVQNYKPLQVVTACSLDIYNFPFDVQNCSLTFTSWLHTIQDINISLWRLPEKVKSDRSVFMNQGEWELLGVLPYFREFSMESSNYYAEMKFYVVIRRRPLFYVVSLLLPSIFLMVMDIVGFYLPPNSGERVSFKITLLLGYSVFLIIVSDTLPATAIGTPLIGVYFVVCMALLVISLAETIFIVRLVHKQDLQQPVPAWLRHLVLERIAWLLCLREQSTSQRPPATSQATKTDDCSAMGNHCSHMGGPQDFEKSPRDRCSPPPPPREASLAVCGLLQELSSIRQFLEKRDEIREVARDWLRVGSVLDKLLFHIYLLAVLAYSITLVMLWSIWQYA

Homo sapiens [6] = species on record: Homo sapiens; assay: Selectivity for human alpha4beta2 nAChR over human alpha7 nAChR
Homo sapiens [7] = species on record: Homo sapiens; assay: Selectivity for human alpha-1-beta-1-gamma-delta nAChR over human alpha7 nAChR
Homo sapiens [8] = species on record: Homo sapiens; assay: Selectivity for human 5HT3 receptor over human alpha7 nAChR
[9] = target: T2, Muscarinic acetylcholine receptor M1 (Homo sapiens, UniProt P11229); assay: Inhibition of human recombinant muscarinic M1 receptor
T2 sequence (P11229 whole entry): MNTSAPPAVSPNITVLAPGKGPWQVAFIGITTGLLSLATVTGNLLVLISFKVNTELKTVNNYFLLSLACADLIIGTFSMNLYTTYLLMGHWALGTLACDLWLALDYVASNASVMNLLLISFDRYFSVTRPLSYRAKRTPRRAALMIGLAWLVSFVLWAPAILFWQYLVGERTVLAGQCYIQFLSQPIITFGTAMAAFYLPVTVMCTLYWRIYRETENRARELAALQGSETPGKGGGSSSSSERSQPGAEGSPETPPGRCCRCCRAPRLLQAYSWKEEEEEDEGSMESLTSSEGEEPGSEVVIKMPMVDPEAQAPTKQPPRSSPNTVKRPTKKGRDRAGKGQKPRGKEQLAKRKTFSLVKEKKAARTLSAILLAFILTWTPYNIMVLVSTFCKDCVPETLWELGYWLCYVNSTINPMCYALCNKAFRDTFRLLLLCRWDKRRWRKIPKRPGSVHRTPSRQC

[10] = target: T3, Muscarinic acetylcholine receptor M2 (Homo sapiens, UniProt P08172); assay: Inhibition of human recombinant muscarinic M2 receptor
T3 sequence (P08172 whole entry): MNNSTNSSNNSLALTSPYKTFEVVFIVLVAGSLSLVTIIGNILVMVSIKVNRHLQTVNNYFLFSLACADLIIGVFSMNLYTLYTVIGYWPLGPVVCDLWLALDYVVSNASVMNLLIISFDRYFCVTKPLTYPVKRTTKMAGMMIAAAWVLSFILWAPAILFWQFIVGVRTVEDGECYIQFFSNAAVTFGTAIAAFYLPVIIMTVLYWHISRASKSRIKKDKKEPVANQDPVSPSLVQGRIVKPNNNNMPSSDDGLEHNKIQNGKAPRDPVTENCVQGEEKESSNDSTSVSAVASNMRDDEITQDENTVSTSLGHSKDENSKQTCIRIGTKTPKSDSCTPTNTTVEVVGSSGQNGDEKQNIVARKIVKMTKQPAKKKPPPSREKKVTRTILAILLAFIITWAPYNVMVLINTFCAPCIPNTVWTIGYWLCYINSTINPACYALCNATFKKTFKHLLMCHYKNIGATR

[11] = target: Muscarinic acetylcholine receptor M3 (Homo sapiens, UniProt P20309); assay: Inhibition of human recombinant muscarinic M3 receptor
[12] = target: T4, Muscarinic acetylcholine receptor M4 (Homo sapiens, UniProt P08173); assay: Inhibition of human recombinant muscarinic M4 receptor
T4 sequence (P08173 whole entry): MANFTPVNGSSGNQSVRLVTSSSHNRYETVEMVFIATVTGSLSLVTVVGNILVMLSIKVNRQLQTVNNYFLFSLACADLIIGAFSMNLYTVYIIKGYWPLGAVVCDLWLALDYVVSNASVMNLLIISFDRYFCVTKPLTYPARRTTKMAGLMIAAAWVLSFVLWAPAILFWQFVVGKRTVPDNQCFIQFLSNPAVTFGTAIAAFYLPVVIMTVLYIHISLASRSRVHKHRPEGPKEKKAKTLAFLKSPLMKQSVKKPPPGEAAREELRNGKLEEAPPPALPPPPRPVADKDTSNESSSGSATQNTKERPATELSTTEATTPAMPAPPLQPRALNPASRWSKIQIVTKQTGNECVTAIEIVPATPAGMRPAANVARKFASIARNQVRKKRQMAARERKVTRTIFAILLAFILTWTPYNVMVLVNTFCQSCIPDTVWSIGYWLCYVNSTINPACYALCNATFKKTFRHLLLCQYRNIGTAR

[13] = target: T5, Muscarinic acetylcholine receptor M5 (Homo sapiens, UniProt P08912); assay: Inhibition of human recombinant muscarinic M5 receptor
T5 sequence (P08912 whole entry): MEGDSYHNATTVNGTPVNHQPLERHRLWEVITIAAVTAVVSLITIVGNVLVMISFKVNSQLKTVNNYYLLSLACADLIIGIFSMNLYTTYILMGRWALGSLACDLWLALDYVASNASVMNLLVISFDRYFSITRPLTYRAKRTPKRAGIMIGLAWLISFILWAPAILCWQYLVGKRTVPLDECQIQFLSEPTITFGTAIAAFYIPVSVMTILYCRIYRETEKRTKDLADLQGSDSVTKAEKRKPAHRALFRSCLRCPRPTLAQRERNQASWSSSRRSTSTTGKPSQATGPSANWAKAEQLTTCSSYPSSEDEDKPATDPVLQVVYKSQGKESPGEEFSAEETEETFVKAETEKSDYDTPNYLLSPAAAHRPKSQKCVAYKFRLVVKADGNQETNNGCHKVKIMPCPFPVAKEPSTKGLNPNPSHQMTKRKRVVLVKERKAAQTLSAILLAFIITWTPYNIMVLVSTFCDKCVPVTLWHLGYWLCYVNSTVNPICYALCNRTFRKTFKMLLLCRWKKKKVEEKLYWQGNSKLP

[14] = Inhibition of sodium channel at 30 uM by patch-clamp technique
[15] = target: Neuronal acetylcholine receptor subunit alpha-7 (Homo sapiens, UniProt P36544); assay: Agonist activity at human recombinant alpha7 nAChR expressed in rat GH3 cells by calcium influx assay; type: functional, cell-based
Chain of Neuronal acetylcholine receptor subunit alpha-7 (P36544 whole entry): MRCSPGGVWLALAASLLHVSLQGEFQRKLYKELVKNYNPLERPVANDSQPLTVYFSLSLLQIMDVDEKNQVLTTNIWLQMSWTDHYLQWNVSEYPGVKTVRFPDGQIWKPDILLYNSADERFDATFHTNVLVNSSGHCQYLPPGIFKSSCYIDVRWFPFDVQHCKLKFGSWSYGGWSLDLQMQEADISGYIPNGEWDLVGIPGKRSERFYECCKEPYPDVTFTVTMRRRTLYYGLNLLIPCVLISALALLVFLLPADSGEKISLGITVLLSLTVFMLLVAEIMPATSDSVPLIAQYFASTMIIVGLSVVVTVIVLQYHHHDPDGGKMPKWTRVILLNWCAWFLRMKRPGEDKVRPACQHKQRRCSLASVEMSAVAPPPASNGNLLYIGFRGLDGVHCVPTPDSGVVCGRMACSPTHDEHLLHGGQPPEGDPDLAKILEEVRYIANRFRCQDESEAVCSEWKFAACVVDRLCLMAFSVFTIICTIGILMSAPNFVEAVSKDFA
Procedure, shortened: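 GH3 cells recombinantly expressing human α7 nAChR; agonist activity. Each compound run in duplicate. EC50 taken from individual 8-point concentration-response curves and expressed as pEC50, with Emax given in %.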

[16] = target: Voltage-gated inwardly rectifying potassium channel KCNH2 (Homo sapiens, UniProt Q12809); assay: Inhibition of human ERG by patch-clamp technique
Heart = assay: Toxicity in langendorff isolated rabbit heart assessed as effect on QT interval prolongation up to 10 uM by whole heart assay; type: tissue-based, Oryctolagus cuniculus
Procedure, shortened: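 Langendorff isolated rabbit heart, ex vivo whole-heart preparation. QT interval monitored at concentrations up to 10 µM.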

[17] = Octanol-water partition coefficient, log P of the compound; type: physicochemical
[18] = Protein binding in human plasma assessed as fraction unbound; type: ADME, cell-free
Procedure, shortened: (§1)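 Binding to human and rat plasma protein, reported as the free (unbound) fraction in %.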

[19] = Protein binding in rat plasma assessed as fraction unbound; type: ADME, cell-free; procedure, shortened: as §1
[20] = Metabolic stability in mouse liver microsomes assessed as hepatic extraction ratio; type: ADME, Microsome; conditions: read-out: Activity
Procedure, shortened: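 Compound incubated with mouse or human liver microsomes. In vitro hepatic extraction ratio reported as % compound depleted at the end of the experiment; half-life also given.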

Brain [21] = assay: Drug level in DBA/2 mouse brain at 30 umol/kg, po after 1 hr; type: ADME, organism-based; conditions: in vivo
Procedure, shortened: (§2)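 Mice (n = 6) dosed 30 µmol/kg po. Brain and plasma levels measured at 1 h and 4 h after dosing, reported as pmol/g.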

Mus musculus [22] = assay: Plasma concentration in DBA/2 mouse at 30 umol/kg, po after 1 hr; type: ADME, organism-based; conditions: in vivo; procedure, shortened: as §2
Brain [23] = assay: Drug level in DBA/2 mouse brain at 30 umol/kg, po after 4 hrs; type: ADME, organism-based; conditions: in vivo; procedure, shortened: as §2
Mus musculus [24] = assay: Plasma concentration in DBA/2 mouse at 30 umol/kg, po after 4 hrs; type: ADME, organism-based; conditions: in vivo; procedure, shortened: as §2

Compound: C[C@H](OC(=O)N[C@@H]1CN2CCC1CC2)c1ccccc1F
Ratio (Homo sapiens [1]): 200
IC50 [2]: 20 µM
IC50 [3]: 25.1 µM
IC50 [4]: 126 µM
IC50 [5]: 20 µM
Ratio (Homo sapiens [6]): 251
Ratio (Homo sapiens [7]): 1260
Ratio (Homo sapiens [8]): 200
IC50 [9]: > 10 µM
IC50 [10]: > 10 µM
IC50 [11]: > 10 µM
IC50 [12]: > 10 µM
IC50 [13]: > 10 µM

inhibition [14]: 33%
EC50 [15]: 0.01 µM
Emax [15]: 104%
Ratio (Homo sapiens [1]): 126
IC50 [2]: 1.26 µM
IC50 [3]: 7.94 µM
IC50 [4]: 12.6 µM
IC50 [5]: 251 µM
Ratio (Homo sapiens [6]): 820
Ratio (Homo sapiens [7]): 1300
Ratio (Homo sapiens [8]): 26400
logP [17]: 3.7
fraction unbound [18]: 0.17
fraction unbound [19]: 0.31
hepatic extraction ratio [20]: 0.9
Drug uptake (Brain [21]): 239 pmol/g
Cp (Mus musculus [22]): 18 pmol/g
Drug uptake (Brain [23]): 64 pmol/g
Cp (Mus musculus [24]): 4 pmol/g
Compound: CN1C(=O)[C@@H](CN2CCCCC2)C[C@H]1C#Cc1ccccc1 (relative stereo)
IC50 [16]: 6.85 µM
Activity (Heart): Non-toxic
